Article PMC9110138 (Biomedicine & Pharmacotherapy, 2022)

Experiments:
[1] = canavanine, replacing arginine in P2 and P4; cited from earlier work
CYP1A2 [2] = target: T1, CYP1A2 (Homo sapiens, UniProt P05177); test: CYP1A2 luminescent P450-Glo assay in PHHs; type: cell-based; settings: 2 h; MI-1851 10, 20, 50 and 100 µM; α-naphthoflavone 10 µM
T1 sequence (P05177 1-516): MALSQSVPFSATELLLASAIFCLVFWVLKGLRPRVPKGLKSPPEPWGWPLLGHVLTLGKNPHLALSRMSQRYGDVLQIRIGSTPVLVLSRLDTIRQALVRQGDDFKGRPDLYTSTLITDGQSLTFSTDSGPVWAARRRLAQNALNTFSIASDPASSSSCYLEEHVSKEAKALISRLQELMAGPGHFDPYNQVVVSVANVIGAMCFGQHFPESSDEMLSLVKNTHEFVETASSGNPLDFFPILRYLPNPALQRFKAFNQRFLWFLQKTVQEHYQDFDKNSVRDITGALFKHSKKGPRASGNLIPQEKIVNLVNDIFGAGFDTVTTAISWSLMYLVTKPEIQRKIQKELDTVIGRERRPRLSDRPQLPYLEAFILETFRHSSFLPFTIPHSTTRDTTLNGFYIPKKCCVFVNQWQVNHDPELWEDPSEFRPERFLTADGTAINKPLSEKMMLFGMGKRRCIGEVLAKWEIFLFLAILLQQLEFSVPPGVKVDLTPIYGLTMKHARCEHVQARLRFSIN
Method in brief: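 Cryopreserved primary human hepatocytes were thawed in recovery medium and plated for 6 h in medium with 5% FBS. They were then kept FBS-free on collagen-coated membrane inserts at 37 °C, 5% CO2. Cells were washed in serum-free medium and exposed 2 h to test compound (0–100 µM; freshly diluted from 10 mM DMSO stock). CYP1A2 was read by P450-Glo with luciferin 1A2. Groups were compared by one-way ANOVA/Tukey.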

CYP1A2 [3] = target: T1, CYP1A2; test: Fluorometric CYP1A2 assay in human hepatic microsomes; type: in vitro ADME; settings: MI-1851 50 µM; α-naphthoflavone 6 µM
Method in brief: (§1)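 Human hepatic microsomes were mixed with assay buffer and NADPH-generating system. They were preincubated 15 min at 37 °C with test compound (added solutions 0–250 µM), reference inhibitor or buffer-only background control. A fluorogenic substrate/NADP+ mixture followed, with final protein 10 µg/well. Fluorescence ex/em was 406/468 nm (CYP1A2), 415/502 nm (CYP2C9) and 390/468 nm (CYP2D6). Results are substrate RFU% as mean ± SEM, n = 3 or 4.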

SARS-CoV-2 = settings: cited from earlier work; for effect on viral replication in Calu-3 cells: infected with SARS-CoV-2 at MOI 0.001 for 90 min
[4] = system: SARS-CoV-2 pseudoparticles; settings: cited from earlier work
HSA = settings: previous investigation; cited from earlier work
human recombinant CYP3A4 = human recombinant CYP3A4 (Homo sapiens, UniProt P08684); settings: microsomal and recombinant enzyme experiments; cited from earlier work
PHHs = settings: up to 50 μM, 24 h cytotoxicity assays; cited from earlier work
[5] = system: human intestinal epithelial cells; settings: up to 50 μM, 24 h cytotoxicity assays; cited from earlier work
CYP2C9 = CYP2C9 (Homo sapiens, UniProt P11712); test: Fluorometric CYP2C9 assay in human hepatic microsomes; type: in vitro ADME; settings: MI-1851 50 µM; tienilic acid 60 µM
Method in brief: as §1

CYP2D6 = CYP2D6 (Homo sapiens, UniProt P10635); test: Fluorometric CYP2D6 assay in human hepatic microsomes; type: in vitro ADME; settings: MI-1851 50 µM; quinidine 3 µM
Method in brief: as §1

human recombinant CYP3A4, sequence (P08684 whole entry): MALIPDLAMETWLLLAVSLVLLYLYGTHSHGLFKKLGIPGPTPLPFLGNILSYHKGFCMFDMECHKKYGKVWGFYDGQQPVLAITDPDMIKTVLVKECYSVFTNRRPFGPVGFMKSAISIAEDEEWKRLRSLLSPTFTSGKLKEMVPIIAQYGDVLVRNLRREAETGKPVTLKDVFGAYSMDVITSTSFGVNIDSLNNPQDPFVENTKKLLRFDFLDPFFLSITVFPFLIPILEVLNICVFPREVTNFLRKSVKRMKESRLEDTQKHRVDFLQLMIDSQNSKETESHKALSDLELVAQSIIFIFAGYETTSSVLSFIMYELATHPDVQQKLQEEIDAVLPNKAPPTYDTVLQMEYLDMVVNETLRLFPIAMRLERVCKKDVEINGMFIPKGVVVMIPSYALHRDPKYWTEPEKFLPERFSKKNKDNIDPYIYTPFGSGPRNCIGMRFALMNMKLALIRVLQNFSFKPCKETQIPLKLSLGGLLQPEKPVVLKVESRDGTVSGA
CYP2C9, sequence (P11712 whole entry): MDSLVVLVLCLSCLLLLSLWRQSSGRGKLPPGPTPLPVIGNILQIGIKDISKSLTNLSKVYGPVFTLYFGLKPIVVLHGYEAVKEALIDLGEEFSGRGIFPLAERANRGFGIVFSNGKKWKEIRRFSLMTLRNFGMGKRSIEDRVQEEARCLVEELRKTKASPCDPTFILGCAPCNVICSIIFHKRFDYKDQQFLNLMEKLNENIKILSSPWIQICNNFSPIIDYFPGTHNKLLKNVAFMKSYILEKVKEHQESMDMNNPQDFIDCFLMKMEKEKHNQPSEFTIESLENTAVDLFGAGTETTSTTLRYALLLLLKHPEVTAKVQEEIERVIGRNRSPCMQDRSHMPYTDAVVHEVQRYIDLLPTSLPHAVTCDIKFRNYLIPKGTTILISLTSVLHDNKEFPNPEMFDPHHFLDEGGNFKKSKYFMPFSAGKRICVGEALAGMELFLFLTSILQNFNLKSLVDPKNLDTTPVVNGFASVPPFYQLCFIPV
CYP2D6, sequence (P10635 whole entry): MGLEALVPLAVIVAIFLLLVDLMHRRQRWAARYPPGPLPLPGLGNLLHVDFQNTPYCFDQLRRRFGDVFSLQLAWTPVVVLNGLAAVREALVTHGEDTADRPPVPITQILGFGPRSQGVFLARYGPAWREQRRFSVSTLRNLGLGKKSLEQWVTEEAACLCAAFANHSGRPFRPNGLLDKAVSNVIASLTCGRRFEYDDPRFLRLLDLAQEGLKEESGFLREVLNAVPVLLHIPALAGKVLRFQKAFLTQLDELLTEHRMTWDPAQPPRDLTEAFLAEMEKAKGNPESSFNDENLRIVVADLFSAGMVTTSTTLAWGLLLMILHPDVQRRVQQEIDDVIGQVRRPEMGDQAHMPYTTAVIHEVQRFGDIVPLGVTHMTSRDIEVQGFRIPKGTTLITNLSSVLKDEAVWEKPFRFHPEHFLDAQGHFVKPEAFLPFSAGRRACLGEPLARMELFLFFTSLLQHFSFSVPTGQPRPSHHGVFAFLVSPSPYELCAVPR

## N=C(N)NOCC[C@H](N)C(=O)O [canavanine]
[1]
  pKa: 7.04

## O=c1cc(-c2ccccc2)oc2c1ccc1ccccc12 [α-naphthoflavone]
CYP1A2 [2]
  effect on CYP1A2 activity in PHHs: significant inhibitory effects
CYP1A2 [3]
  effect on human microsomal CYP1A2 activity: significant inhibition

## aprotinin
SARS-CoV-2; 10 µM, 48 h post infection
  effect on virus replication in vitro: decreased the virus replication
SARS-CoV-2
  effect on viral replication in Calu-3 cells: inhibit viral replication

## CCOC(=O)[C@H]1O[C@@H]1C(=O)N[C@@H](CC(C)C)C(=O)NCCC(C)C [E64d]
[4]
  effect on infection with SARS-CoV-2 pseudoparticles: could decrease infection

## N=C(N)c1cccc(C[C@H](NS(=O)(=O)c2cccc(-c3ccc(Cl)cc3Cl)c2)C(=O)N2CCC(CCN)CC2)c1.O=C(O)C(F)(F)F.O=C(O)C(F)(F)F [MI-432]
HSA
  interactions with HSA: no or only weak interactions
Human recombinant CYP3A4
  inhibition of CYP3A4: potent inhibitors of CYP3A4 at the nanomolar or low micromolar range
SARS-CoV-2
  effect on viral titers in human airway epithelial Calu-3 cells: efficiently reduced
  effect on viral replication in Calu-3 cells: inhibit viral replication

## COc1ccc(-c2cccc(S(=O)(=O)N[C@@H](Cc3cccc(C(=N)N)c3)C(=O)N3CCN(C(=O)NC4CCCCC4)CC3)c2)c(OC)c1 [MI-1900]
HSA
  interactions with HSA: no or only weak interactions
Human recombinant CYP3A4
  inhibition of CYP3A4: potent inhibitors of CYP3A4 at the nanomolar or low micromolar range
PHHs
  damage to PHHs: did not cause damage
SARS-CoV-2
  effect on viral titers in human airway epithelial Calu-3 cells: efficiently reduced
  effect on viral replication in Calu-3 cells: inhibit viral replication
[5]
  damage to human intestinal epithelial cells: did not cause damage

## O=C(O)COc1ccc(C(=O)c2cccs2)c(Cl)c1Cl [tienilic acid]
CYP2C9
  effect on human microsomal CYP2C9 activity: significant inhibition

## C=C[C@H]1C[N@@]2CC[C@H]1C[C@@H]2[C@@H](O)c1ccnc2ccc(OC)cc12 [quinidine]
CYP2D6
  effect on human microsomal CYP2D6 activity: significant inhibition
